Here are results for 19 compounds from ChEMBL document CHEMBL1938353, “Discovery and optimization of aminopyrimidinones as potent and state-dependent Nav1.7 antagonists” (Bioorg Med Chem Lett, 2012).

SMILES strings stand for the structures. Converted amounts (≈) assume the structure as drawn.

Data set [1] in a line: Clearance in Sprague-Dawley rat at 0.5 mg/kg, iv. Also noted: dose 0.5 mg/kg, route intravenous. It is filed as ADME, organism-based. Particulars: in vivo.
In data set [2] the target is Sodium channel protein type 5 subunit alpha (Homo sapiens, UniProt Q14524). Nature of the data set: Antagonist activity at partially inactivated human sodium channel Nav1.5 expressed in human HEK293 cells by patch-clamp electrophysiological assay. It is filed as functional, cell-based. For orientation: Patch clamp records ionic current or voltage across a cell membrane.

A short description of data set [3]: Half life in Sprague-Dawley rat at 0.5 mg/kg, iv. In kind it is ADME, organism-based. Also noted: dose 0.5 mg/kg, route intravenous. Particulars: in vivo.
The next data set relates to Hepatocyte. Nature of the data set: Drug metabolism in rat hepatocytes assessed as glucuronide adduct formation at 18.7 mins. In kind it is ADME, cell-based. The note with it: 0.311667 h.
Data set [4] is described as follows: Solubility of the compound in phosphate buffer saline. Particulars: phosphate buffered saline. It is filed as physicochemical.
Data set [5] can be described thus: Solubility of the compound in 0.01 N HCl. It is filed as physicochemical.
For data set [6], the target named is T1, Sodium channel protein type 9 subunit alpha (Homo sapiens, UniProt Q15858). Nature of the data set: Antagonist activity at 20% inactivated human sodium channel Nav1.7 expressed in human HEK293 cells by patch-clamp electrophysiological assay. It is filed as functional, cell-based. Summed up:
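Automated PatchXpress electrophysiology on hNav1.7 channels with an average 20% contribution from inactivated channels. Dose-response curves built from single-concentration tests on many cells. IC50 is the average of at least two determinations.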

Data set [7] in a line: Volume of distribution at steady state in Sprague-Dawley rat at 0.5 mg/kg, iv. It is filed as ADME, organism-based. Set-up: dose 0.5 mg/kg, route intravenous. The note with it: in vivo, read-out: Vdss.
The target of data set [8] is T1, Sodium channel protein type 9 subunit alpha. Nature of the data set: Antagonist activity at non-inactivated human sodium channel Nav1.7 expressed in human HEK293 cells by manual patch-clamp electrophysiological assay. In kind it is functional, cell-based. The method, boiled down: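 Manual electrophysiology on fully noninactivated hNav1.7 with holding voltage set to -140 mV. […] Values are the average of at least two determinations.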

The target is the same in data set [9]. Nature of the data set: Antagonist activity at 20% inactivated human sodium channel Nav1.7 expressed in human HEK293 cells by manual patch-clamp electrophysiological assay. It is filed as functional, cell-based. Summed up: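 Manual electrophysiology on hNav1.7; holding voltage set, and adjusted as needed during the experiment, to give steady 20% inactivation. […] Values are the average of at least two determinations.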

The nature of data set [10]: Solubility of the compound in simulated intestinal fluid. It is filed as physicochemical.
The subject of a further data set is MDR1 (P-gp). Nature of the data set: Apparent permeability across pig LLC-PK1 cells over expressing human MDR1 at 5 uM in presence 0.1 % BSA. In kind it is ADME, cell-based, Sus scrofa. Summed up: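 MDR1-LLC-PK1 pig kidney cells expressing human MDR1. Compound tested at 5 µM with 0.1% BSA. Permeability is the average of the apical-to-basolateral and basolateral-to-apical apparent permeability values.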

Data set [11] addresses Voltage-gated inwardly rectifying potassium channel KCNH2 (Homo sapiens, UniProt Q12809). Nature of the data set: Displacement of dofetilide from human ERG.
In the next data set the test system is LLC-PK1. Nature of the data set: Efflux ratio of permeability from […] side in pig LLC-PK1 cells over expressing human MDR1. It is filed as ADME, cell-based, Sus scrofa. The method, boiled down: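 Pig kidney LLC-PK1 cells expressing human MDR1. Compound tested in the presence of 0.1% BSA. Apparent permeability was measured in both the apical-to-basolateral and basolateral-to-apical directions.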

Data set [12] relates to Liver microsomes. As to the kind of experiment: Metabolic stability in rat liver microsomes after 15 mins. In kind it is ADME, Microsome. The note with it: 0.25 h.
Data set [13] deals with Liver microsomes. Nature of the data set: Metabolic stability in human liver microsomes after 15 mins. It is filed as ADME, Microsome. Particulars: 0.25 h.
For data set [14], the species on record is Rattus norvegicus. Nature of the data set: Toxicity in rat assessed as complete reduction in rearing behavior by open field test. In kind it is organism-based. Also noted: scale not given: the % may be the effect or the level left. Particulars: in vivo.
A short description of data set [15]: Ratio of drug level in brain to plasma in ip dosed rat. Particulars: brain and plasma, read-out: BPR. It is filed as ADME, organism-based.
For data set [16], the species on record is Rattus norvegicus. Nature of the data set: Toxicity in rat assessed as reduction in total basic movement by open field test. The note with it: in vivo. It is filed as organism-based. Set-up: scale not given: the % may be the effect or the level left.

T1 sequence (Q15858 whole entry): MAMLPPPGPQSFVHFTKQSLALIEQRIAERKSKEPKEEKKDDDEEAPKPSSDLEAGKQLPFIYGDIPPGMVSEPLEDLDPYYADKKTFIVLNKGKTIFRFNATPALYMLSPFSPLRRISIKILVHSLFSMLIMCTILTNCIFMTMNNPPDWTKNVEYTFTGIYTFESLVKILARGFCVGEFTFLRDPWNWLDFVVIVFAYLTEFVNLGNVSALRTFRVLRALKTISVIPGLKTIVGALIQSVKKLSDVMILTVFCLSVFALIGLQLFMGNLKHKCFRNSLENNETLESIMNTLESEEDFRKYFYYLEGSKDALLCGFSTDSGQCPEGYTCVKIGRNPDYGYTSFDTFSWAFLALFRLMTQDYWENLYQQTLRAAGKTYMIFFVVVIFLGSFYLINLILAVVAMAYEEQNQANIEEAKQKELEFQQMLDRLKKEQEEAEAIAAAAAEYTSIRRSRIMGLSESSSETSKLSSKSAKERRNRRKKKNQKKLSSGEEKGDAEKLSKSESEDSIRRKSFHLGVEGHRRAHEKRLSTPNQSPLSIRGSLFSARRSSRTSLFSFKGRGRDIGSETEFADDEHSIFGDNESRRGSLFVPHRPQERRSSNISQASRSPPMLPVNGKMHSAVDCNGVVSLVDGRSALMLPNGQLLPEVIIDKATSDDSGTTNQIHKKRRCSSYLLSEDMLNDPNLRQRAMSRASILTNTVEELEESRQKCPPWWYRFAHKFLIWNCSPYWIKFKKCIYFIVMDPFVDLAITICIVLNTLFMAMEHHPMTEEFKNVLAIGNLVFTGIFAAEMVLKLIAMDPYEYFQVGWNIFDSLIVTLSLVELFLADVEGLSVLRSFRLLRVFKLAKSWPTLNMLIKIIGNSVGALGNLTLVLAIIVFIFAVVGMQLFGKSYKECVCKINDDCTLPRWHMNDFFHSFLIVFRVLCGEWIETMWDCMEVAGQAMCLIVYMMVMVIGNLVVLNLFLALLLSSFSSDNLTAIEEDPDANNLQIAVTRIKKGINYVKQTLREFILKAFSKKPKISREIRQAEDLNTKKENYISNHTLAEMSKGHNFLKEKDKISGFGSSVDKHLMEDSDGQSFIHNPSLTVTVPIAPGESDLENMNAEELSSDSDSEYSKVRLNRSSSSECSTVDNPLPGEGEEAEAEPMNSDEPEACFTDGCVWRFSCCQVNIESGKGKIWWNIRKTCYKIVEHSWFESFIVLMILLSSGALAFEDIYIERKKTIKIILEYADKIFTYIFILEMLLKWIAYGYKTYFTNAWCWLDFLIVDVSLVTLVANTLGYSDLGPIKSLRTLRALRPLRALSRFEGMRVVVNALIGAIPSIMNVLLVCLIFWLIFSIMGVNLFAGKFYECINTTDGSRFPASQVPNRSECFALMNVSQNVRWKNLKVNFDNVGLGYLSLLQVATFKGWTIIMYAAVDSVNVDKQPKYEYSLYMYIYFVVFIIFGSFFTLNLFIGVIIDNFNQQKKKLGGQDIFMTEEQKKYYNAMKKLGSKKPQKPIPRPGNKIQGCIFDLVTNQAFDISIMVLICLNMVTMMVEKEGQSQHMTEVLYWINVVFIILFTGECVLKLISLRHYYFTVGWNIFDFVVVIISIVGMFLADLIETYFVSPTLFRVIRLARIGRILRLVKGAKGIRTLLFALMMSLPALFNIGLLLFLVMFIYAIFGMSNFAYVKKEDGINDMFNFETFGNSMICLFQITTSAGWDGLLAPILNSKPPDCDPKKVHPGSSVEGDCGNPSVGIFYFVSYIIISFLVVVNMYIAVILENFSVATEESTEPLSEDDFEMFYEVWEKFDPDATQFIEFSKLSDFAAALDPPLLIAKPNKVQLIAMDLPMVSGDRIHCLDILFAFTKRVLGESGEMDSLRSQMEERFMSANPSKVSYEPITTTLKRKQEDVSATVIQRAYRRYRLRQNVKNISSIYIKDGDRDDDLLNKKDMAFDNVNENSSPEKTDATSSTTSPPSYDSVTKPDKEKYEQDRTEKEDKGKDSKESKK
Chain of Sodium channel protein type 5 subunit alpha (Q14524 whole entry): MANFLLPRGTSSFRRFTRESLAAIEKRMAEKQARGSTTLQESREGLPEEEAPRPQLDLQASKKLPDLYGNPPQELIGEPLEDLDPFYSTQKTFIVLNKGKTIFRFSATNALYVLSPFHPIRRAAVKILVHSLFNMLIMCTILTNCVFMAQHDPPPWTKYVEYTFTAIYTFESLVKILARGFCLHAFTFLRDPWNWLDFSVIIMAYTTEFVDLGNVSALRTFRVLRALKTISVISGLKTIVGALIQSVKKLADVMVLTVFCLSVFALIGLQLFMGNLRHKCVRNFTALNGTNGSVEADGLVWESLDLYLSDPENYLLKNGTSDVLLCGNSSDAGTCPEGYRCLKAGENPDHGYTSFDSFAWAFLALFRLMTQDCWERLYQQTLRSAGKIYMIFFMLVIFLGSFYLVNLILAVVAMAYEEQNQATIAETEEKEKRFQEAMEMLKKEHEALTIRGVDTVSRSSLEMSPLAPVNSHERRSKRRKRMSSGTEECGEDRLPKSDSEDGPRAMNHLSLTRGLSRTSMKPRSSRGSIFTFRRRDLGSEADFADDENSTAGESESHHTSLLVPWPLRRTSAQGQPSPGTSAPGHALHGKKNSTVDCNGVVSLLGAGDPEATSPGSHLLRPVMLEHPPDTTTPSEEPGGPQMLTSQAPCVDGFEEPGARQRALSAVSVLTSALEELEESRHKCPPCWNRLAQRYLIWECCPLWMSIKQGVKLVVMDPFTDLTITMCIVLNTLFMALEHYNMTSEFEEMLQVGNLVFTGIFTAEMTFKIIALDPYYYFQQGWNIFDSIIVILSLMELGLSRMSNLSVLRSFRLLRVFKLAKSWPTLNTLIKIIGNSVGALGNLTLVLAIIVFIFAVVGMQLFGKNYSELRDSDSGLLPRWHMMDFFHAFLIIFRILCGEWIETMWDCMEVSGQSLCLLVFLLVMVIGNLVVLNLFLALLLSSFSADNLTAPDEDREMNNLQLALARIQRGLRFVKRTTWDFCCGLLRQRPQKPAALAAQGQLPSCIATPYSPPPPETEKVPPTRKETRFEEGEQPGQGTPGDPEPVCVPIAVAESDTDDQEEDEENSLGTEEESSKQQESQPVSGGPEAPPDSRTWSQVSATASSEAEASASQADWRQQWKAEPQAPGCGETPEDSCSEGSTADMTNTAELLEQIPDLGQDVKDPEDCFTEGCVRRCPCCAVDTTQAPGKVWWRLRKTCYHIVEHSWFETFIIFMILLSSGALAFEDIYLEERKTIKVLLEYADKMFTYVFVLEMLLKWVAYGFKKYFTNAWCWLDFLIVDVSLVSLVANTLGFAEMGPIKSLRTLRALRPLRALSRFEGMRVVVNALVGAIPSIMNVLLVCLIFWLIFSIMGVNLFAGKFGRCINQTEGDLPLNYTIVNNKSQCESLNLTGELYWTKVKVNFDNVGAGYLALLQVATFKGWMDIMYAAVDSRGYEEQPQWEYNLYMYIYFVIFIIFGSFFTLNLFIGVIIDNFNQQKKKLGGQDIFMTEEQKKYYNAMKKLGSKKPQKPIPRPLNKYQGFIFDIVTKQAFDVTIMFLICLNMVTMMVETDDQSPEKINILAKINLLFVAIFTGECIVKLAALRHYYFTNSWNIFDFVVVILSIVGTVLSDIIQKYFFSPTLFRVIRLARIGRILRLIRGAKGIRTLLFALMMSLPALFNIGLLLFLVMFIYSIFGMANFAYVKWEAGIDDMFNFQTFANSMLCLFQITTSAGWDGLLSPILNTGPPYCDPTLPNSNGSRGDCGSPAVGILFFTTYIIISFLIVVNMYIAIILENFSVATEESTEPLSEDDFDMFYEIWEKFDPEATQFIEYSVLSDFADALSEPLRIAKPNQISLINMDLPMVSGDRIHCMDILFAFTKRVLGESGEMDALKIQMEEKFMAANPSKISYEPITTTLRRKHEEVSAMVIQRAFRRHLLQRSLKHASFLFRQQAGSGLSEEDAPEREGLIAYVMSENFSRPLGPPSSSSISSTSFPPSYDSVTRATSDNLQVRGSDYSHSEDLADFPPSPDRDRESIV
Chain of Voltage-gated inwardly rectifying potassium channel KCNH2 (Q12809 whole entry): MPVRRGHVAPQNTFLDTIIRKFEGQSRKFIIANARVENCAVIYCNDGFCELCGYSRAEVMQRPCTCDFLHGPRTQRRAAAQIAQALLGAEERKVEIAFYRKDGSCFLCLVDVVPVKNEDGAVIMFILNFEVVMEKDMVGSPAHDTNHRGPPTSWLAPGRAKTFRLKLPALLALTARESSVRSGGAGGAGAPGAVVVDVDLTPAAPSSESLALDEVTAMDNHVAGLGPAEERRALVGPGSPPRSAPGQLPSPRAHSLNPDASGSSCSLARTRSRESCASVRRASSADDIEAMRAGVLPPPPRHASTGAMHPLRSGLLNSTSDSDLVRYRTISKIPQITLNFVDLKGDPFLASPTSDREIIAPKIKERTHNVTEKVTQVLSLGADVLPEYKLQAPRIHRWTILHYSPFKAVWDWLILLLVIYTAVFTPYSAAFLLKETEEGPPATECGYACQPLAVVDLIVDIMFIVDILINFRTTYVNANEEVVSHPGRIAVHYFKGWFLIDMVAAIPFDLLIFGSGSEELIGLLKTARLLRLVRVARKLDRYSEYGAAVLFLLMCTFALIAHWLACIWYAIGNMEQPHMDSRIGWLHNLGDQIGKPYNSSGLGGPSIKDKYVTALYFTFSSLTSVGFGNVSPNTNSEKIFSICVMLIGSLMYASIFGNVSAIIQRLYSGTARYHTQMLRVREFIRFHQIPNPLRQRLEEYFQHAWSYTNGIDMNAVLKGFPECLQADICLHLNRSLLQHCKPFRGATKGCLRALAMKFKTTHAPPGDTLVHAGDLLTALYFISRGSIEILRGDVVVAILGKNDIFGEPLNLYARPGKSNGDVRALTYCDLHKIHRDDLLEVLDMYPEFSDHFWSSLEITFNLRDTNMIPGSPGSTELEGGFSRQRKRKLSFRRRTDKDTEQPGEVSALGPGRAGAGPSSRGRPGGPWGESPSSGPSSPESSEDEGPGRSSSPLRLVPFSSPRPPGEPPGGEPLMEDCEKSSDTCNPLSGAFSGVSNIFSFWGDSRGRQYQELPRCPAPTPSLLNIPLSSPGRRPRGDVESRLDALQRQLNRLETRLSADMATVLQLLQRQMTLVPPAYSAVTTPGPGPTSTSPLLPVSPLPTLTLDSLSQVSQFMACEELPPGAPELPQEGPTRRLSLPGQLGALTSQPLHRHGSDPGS

For `CC(C)(C)c1ccc(CSc2nc(N)cc(O)n2)cc1`, the clearance (usually the volume of plasma or blood freed of the substance per unit of time) in data set [1] is 85 mL/min/kg. Also, the IC50 (as a rule, the concentration needed to halve the response being measured) in data set [2] stood at 300 nM; in data set [6], 0.68 µM; in [8], 2200 nM; in data set [9] it was 340 nM. Moreover, the half-life (commonly the time needed for the level to fall by half in the phase considered) in [3] is 162 min. In the data set with Hepatocyte, the Drug metabolism entry was “Active”. For the same compound, the solubility (in general, the dissolved amount per volume that the medium holds) is 5 µg/mL (≈ 17.3 µM) in data set [4], 4 µg/mL (≈ 13.8 µM) in data set [5] and 67 µg/mL (≈ 232 µM) in [10]. Also, in data set [7], the Vd was determined as 7.9 L/kg. Further, in the data set on MDR1 (P-gp), the Papp (usually the rate of passage across a membrane or cell layer, normalised by area and donor concentration) at 5 µM was 27 ×10⁻⁶ cm/s.
In the case of `Nc1cc(=O)[nH]c(SCc2ccc(Cl)cc2)n1`, the IC50 in [6] was determined as 4.7 µM.
`CCCCCCCSc1nc(N)cc(=O)[nH]1` gave a clearance in [1] of 108 mL/min/kg. Besides, the 50% inhibitory concentration (IC50) in data set [2] stood at 1200 nM; in data set [6], 0.94 µM; in data set [8] it was 1400 nM; in [9], 400 nM. In [3], this compound gave a half-life of 15 min. Besides, in [11], the Ki – broadly, a measure of affinity in units of concentration, obtained from inhibition or displacement – is > 15 µM. Further, the solubility was 2 µg/mL (≈ 8.29 µM) in data set [4], 3 µg/mL (≈ 12.4 µM) in data set [5] and 14 µg/mL (≈ 58 µM) in data set [10]. Further, the Vd in data set [7] amounted to 1.3 L/kg. Moreover, the Ratio with LLC-PK1 is 1.1. Besides, the Papp at 5 µM with MDR1 (P-gp) amounted to 21 ×10⁻⁶ cm/s.
Consider `N#Cc1ccc(CSc2nc(N)cc(O)n2)cc1`, for which, in data set [6], the 50% inhibitory concentration (IC50) is > 30 µM.
As for `CC(C)(C)c1ccc(CSc2nc(NC(=O)C3CC3)cc(=O)[nH]2)cc1`, the Stability entry with Liver microsomes [12] and in the data set on Liver microsomes [13] was “Unstable” throughout. In data set [6], the IC50 is 2.5 µM.
In the case of `CC(C)CSc1nc(N)cc(=O)[nH]1`, the IC50 in data set [6] was > 30 µM.
On the same count and under the same terms, then `Nc1cc(=O)[nH]c(SCc2ccc(OC(F)(F)F)cc2)n1`, with 2.2 µM.
As for `CS(=O)(=O)c1ccc(CSc2nc(N)cc(=O)[nH]2)cc1`, in data set [6], the IC50 is > 30 µM.
On the same count and under the same terms, then `CC(C)(C)c1ccc(CSc2nccc(=O)[nH]2)cc1`, with > 30 µM.
The same measure, in the same setting: then `CC(C)(C)c1ccc(CSc2nc(O)cc(=O)[nH]2)cc1`, with > 30 µM.
Turning to `CC(=O)Nc1cc(=O)[nH]c(SCc2ccc(C(C)(C)C)cc2)n1`, the Stability entry in the data set on Liver microsomes [12] and with Liver microsomes [13] was “Unstable” throughout. Also, the IC50 in [6] was determined as 1.2 µM.
`CC(C)(C)OC(=O)Nc1cc(=O)[nH]c(SCc2ccc(C(C)(C)C)cc2)n1` displayed an IC50 in [6] of 7.8 µM.
The same measure, in the same setting: the value for `CC(C)(C)c1ccc(CSc2nc(NS(C)(=O)=O)cc(=O)[nH]2)cc1` was > 30 µM.
Consider `CC(C)(C)c1ccc(CSc2nc(N)c(Cl)c(=O)[nH]2)cc1`, for which the midpoint of inhibition in data set [6], the IC50, lay at 4.3 µM.
Same read-out and setting: then `CC(C)(C)c1ccc(CSc2nc(N)c(N)c(=O)[nH]2)cc1`, with > 30 µM; and `CC(C)(C)c1ccc(CSc2nc3[nH]cnc3c(=O)[nH]2)cc1`, with > 30 µM.
Take `Cn1c(SCc2ccc(C(C)(C)C)cc2)nc(N)cc1=O`: the clearance in data set [1] is 18.3 mL/min/kg. The half-maximal inhibitory concentration (IC50) in data set [2] was determined as 200 nM; in [6], 0.42 µM; in data set [8] it was 500 nM; in data set [9], 80 nM. The compound further showed a half-life in data set [3] of 234 min. The Ki in data set [11] was > 15 µM. For the same compound, the Activity in the data set filed under Rattus norvegicus [14] came out at 98%; in the data set filed under Rattus norvegicus [16], 81%. In addition, the figures for the solubility in data set [4], in [5] and in data set [10] were 10 µg/mL (≈ 33 µM), 1 µg/mL (≈ 3.3 µM) and 14 µg/mL (≈ 46.1 µM), respectively. Also, the Vd in [7] was determined as 2.6 L/kg. Besides, in the data set on LLC-PK1, the Ratio came out at 1. Also, in data set [15], the Kp was found to be 3.3. Further, the Papp at 5 µM with MDR1 (P-gp) was 16 ×10⁻⁶ cm/s.
With `COc1cc(N)nc(SCc2ccc(C(C)(C)C)cc2)n1`, the IC50 in [6] was > 30 µM.
Turning to `Cn1c(N)cc(=O)nc1SCc1ccc(C(C)(C)C)cc1`, the IC50 in data set [6] was > 30 µM.
